Measured values: ChEMBL document CHEMBL1149392, “PTP-1B inhibitors: cyclopenta[d][1,2]-oxazine derivatives” (Bioorg Med Chem Lett, 2006)

Legend:
[1] = target: T1, Tyrosine-protein phosphatase non-receptor type 1 (Homo sapiens, UniProt P18031); assay: Inhibitory activity against recombinant human PTP1B
T1 sequence (P18031 whole entry): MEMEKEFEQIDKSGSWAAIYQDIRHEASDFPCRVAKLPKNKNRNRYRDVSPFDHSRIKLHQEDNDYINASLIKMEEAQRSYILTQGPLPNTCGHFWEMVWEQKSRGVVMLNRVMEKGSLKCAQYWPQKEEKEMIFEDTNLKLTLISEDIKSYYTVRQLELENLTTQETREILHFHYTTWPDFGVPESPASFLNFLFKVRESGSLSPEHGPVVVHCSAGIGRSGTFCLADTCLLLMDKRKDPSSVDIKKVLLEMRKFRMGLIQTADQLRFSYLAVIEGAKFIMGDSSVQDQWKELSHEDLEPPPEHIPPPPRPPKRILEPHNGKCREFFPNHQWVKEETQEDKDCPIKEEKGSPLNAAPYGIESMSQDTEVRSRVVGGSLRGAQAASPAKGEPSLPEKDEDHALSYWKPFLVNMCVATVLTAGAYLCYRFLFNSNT
Summary of the method: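 Recombinant human PTP-1B (0.1 μg) incubated with 20 μM fluorescein diphosphate and compound in 30 mM Tris, 75 mM NaCl, 0.67 mM EDTA, 1 mM DTT, pH 8.0, for 1 h at room temperature. Product fluorescein monophosphate read by fluorescence (ex 485 nm, em 538 nm). IC50 reported.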

[2] = target: Dual specificity protein phosphatase 3 (Homo sapiens, UniProt P51452); assay: Inhibitory activity against VH1-related phosphatase VHR
Summary of the method: (§1)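 Selectivity panel of nine phosphatases, each assayed with fluorescein diphosphate at the same concentration as in the PTP-1B assay (20 μM). IC50 values (μM) reported.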

[3] = target: T2, Receptor-type tyrosine-protein phosphatase C (Homo sapiens, UniProt P08575); assay: Inhibitory activity against CD45 phosphatase; summary of the method: as §1
T2 sequence (P08575 whole entry): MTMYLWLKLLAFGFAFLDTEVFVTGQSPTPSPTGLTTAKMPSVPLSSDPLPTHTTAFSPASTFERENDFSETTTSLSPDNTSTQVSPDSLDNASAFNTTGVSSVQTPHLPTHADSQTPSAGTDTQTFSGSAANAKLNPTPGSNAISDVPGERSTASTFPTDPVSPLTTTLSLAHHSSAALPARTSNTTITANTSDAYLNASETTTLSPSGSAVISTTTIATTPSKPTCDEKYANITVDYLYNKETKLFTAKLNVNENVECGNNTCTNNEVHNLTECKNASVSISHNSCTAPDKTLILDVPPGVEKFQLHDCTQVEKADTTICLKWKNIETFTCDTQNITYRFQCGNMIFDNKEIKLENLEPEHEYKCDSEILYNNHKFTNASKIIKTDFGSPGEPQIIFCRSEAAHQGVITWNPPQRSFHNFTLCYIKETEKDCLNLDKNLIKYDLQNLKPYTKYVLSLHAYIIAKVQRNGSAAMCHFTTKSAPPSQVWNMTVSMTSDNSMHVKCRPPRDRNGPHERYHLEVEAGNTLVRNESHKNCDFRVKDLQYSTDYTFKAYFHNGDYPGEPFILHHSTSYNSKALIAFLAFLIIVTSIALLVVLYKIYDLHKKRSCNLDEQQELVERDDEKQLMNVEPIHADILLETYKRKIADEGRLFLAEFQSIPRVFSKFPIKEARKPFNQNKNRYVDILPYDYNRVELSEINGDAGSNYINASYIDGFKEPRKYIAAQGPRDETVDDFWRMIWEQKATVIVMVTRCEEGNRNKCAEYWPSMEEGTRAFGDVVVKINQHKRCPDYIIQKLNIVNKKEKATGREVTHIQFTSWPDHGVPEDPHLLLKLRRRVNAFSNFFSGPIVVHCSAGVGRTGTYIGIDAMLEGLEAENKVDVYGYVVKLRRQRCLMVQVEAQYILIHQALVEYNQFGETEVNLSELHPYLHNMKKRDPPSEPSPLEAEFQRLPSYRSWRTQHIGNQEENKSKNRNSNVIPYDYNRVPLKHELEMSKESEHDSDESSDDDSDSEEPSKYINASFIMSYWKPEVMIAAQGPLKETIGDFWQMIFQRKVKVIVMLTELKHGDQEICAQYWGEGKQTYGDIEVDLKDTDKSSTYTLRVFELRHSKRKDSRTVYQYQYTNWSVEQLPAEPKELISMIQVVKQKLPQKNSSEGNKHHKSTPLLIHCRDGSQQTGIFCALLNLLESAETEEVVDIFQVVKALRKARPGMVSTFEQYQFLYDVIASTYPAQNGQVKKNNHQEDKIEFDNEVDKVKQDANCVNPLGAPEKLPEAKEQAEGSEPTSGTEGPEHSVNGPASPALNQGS

[4] = Inhibitory activity against protein phosphatase type 2A; summary of the method: as §1

Dual specificity protein phosphatase 3, sequence (P51452 whole entry): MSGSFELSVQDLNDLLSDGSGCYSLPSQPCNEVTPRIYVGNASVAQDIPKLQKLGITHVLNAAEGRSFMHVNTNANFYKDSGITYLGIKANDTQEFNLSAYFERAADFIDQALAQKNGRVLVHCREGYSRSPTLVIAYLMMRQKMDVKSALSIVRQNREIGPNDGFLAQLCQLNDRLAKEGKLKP

`COc1ccc(C(=O)c2ccc3c(-c4ccc(OCC(=O)O)cc4)nocc2-3)cc1` showed an IC50 [1] of 800 nM, an IC50 [2] of 181000 nM and an IC50 [3] of 28800 nM. For the same molecule, the IC50 [4] was over 10000 nM.
For `NCc1ccc(C(=O)c2ccc3c(-c4ccc(OCC(=O)O)cc4)nocc2-3)cc1`, the IC50 [1] was 2160 nM and the IC50 [3] was 1230 nM.
With `CCCCCCCCCCCCCCc1ccc(C(=O)c2ccc3c(-c4ccc(OCC(=O)O)cc4)nocc2-3)cc1` the IC50 [1] was 140 nM and the IC50 [3] was 150 nM.
